Experimental data as given in ChEMBL document CHEMBL1155688, “New pyridinium alkaloids from a marine sponge of the genus Spongia with a human phospholipase A(2) inhibitor profile” (J Nat Prod, 2000).
Activity calls are given as the source filed them. The calls are words filed in the database; no cut-off is given here.

What was measured:
Rattus norvegicus = species on record: Rattus norvegicus; experiment: Inhibition of rat air pouch sPLA2 at 10 uM
How it was run: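 sPLA2 source was exudate supernatant from zymosan-injected rat air pouch. Preincubated 5 min at 37 °C with compound or vehicle, then 15 min with autoclaved [3H]oleate-labelled E. coli CECT 101 membranes. Stopped with ice-cold BSA (0.07% w/v final). Released radioactivity in the supernatant counted by scintillation. Mean ± SEM, n = 6.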

Apis mellifera = experiment: Inhibition of bee venom sPLA2 at 10 uM
How it was run: (§1)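 Radiometric sPLA2 assay on E. coli CECT 101 membranes labelled by growth for 6–8 h at 37 °C with [3H]oleic acid, then autoclaved. Bee venom or human recombinant synovial enzyme in 100 mM Tris-HCl, 1 mM CaCl2, pH 7.5. Enzyme preincubated 5 min at 37 °C with compound or vehicle, then 15 min with membranes. Stopped with ice-cold BSA and centrifuged. Supernatant radioactivity counted by scintillation. IC50 from at least four concentrations (n = 6). Mean ± SEM.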

RAW264.7 = experiment: Inhibition of cPLA2 in mouse RAW264.7 cells; assay type: cell-based
How it was run: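 Enzyme was the cytosolic fraction of murine RAW 264.7 cells. Substrate was 1-palmitoyl-2-[14C]arachidonyl-phosphatidylcholine. Compound in methanol (<1% final) added before the enzyme, then 60 min at 37 °C. Stopped with isopropanol-heptane-0.5 M H2SO4 (10:5:1). Released arachidonate in the heptane phase was cleaned on silica gel and counted.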

Sus scrofa = species on record: Sus scrofa; experiment: Inhibition of pig pancreas sPLA2 at 10 uM
How it was run: (§2)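 Purified enzyme (Naja naja venom, porcine pancreatic, or human recombinant synovial) in 100 mM Tris-HCl, 1 mM CaCl2, pH 7.5, preincubated 5 min at 37 °C with compound or vehicle. Then incubated 15 min with autoclaved E. coli CECT 101 membranes labelled with [3H]oleic acid. Stopped with ice-cold BSA (0.07% w/v final). Supernatant radioactivity counted after centrifugation. Mean ± SEM, n = 6.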

Naja naja = experiment: Inhibition of Naja naja sPLA2 at 10 uM; how it was run: as §2
[1] = Cytotoxicity against human neutrophils up to 10 uM by MTT assay; assay type: cell-based; conditions: neutrophil
How it was run: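 Viability of human neutrophils assessed by mitochondrial reduction of MTT to formazan.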

Homo sapiens = species on record: Homo sapiens; experiment: Inhibition of human synovial sPLA2 at 10 uM; how it was run: as §2
[2] = Inhibition of human synovial sPLA2; how it was run: as §1
[3] = Inhibition of bee venom sPLA2; design: species or system Apis mellifera; how it was run: as §1

SMILES	inhibition (Rattus norvegicus)	inhibition (Apis mellifera)	Activity (RAW264.7)	inhibition (Sus scrofa)	inhibition (Naja naja)	Activity [1]	inhibition (Homo sapiens)	IC50 [2]	IC50 [3]
CC1(C)CCC[C@@]2(C)C1CC[C@@]1(C)c3cc[n+](CCS(=O)(=O)O)cc3CCC21 (some centres not stated) [SPONGIDINE D]	19.6%	37.6%	inactive	7.6%	0%	Not Active	48.2%		
C[C@]1(CO)CCC[C@]2(C)[C@H]3CC[C@@H]4C=C(CC(=O)O)C(=O)C[C@H]4[C@]3(C)CC[C@H]12 [PETROSASPONGIOLIDE K]	18.8%	37.1%		14.3%	1.3%	Not Active	34.4%		
C[C@]1(CO)CCC[C@]2(C)[C@H]3CC[C@@H]4C(O)O[C@@H](C5=CC(=O)OC5O)C[C@H]4[C@]3(C)CC[C@H]12 (some centres not stated) [PETROSASPONGIOLIDE P]	25.6%	5.4%		19.5%	8.7%	Not Active	87.2%	5.8 µM	
CC(=O)OC[C@@]1(C)CCC[C@@]2(C)C1CC[C@@]1(C)c3cc[n+](CC(=O)O)cc3CCC21 (some centres not stated) [SPONGIDINE B]	17.9%	32.2%	inactive	14.2%	0.4%	Not Active	34.6%		
CC1(C)CCC[C@@]2(C)C1CC[C@@]1(C)c3cc(CCC(=O)O)[n+](CC(=O)O)cc3CCC21.[Cl-] (some centres not stated) [SPONGIDINE C]	30.9%	36.2%	inactive	9.1%	3.1%	Not Active	40.4%		
CC1(C)CCC[C@@]2(C)C1CC[C@@]1(C)c3cc[n+](CC(=O)O)cc3CCC21.[Cl-] (some centres not stated) [SPONGIDINE A]	17.1%	33.1%	inactive	18%	0.5%	Not Active	40.1%		
CC1=C(CC/C(C)=C/CCC2=CC[C@H](C3=CC(=O)OC3O)O[C@@H]2O)C(C)(C)CCC1 (some centres not stated) [MANOLIDE]	38.4%	62.5%		32.3%			93.2%	3.9 µM	7.5 µM
